Assay outcomes from PubChem BioAssay.
PPC-1+TRAIL kill – kills PPC-1 cancer cells in the presence of TRAIL; PPC-1 cells + TRAIL, ATPLite viability luminescence; cell killing (% activity), % at 4 µM or 5 µM; 220,000 tested, 0.41% active; AID 1443;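 active = cell killing above 50% in the first pass at 4 µM, then a duplicate retest at 5 µM averaging 50% or more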;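 also: plate controls were cells with TRAIL plus DMSO for no effect and medium-only wells lacking cells for full effect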
STAT3 act – activators of IL-6 induced STAT3 signaling; U3A cells, IL-6 STAT3-luciferase reporter, luminescence; 100% = signal with IL-6 EC80 alone; activation (% of control), % at 5.6 µM; 190,000 tested, 0.91% active;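 active = activation above the screen-wide mean of compound activation plus 3 SD, cut at about 130% in these data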;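 also: 0% = background luminescence of wells with medium and substrate only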
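Test system: human U3A cells carrying STAT3-luciferase construct; control set: IL-6-only wells as 100% reference; timing: compound pre-incubation 1 h before IL-6, then 6 h stimulation at 37 °C; also added: IL-6 stimulus at 33 ng/mL final; evaluation: % activation versus median of IL-6-stimulated wells; detection: reporter luminescence signal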
STAT3 blocker – reduces IL-6 driven STAT3 reporter signal. U3A cells, IL-6 STAT3-luciferase reporter, luminescence; host cell line lacks STAT1. inhibition, % at 5.5 µM. 190,000 tested, 0.89% active;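 active = inhibition above the mean inhibition across all screened compounds plus 3 SD, cut at about 44% in these data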;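 also: 0% = DMSO only wells and 100% = 100 µM nifuroxazide control wells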
TRAIL sens C8 – caspase-8 TRAIL sensitization; 360,000 tested, 1% active; inhibition (viability loss, TRAIL sensitization), % at 10 µM; NB7+C8 cells + TRAIL, ATPlite viability luminescence; AID 624354;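 active = compounds causing at least 50% loss of cell viability in the single-dose screen, relative to plate controls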
STAT1 inh – reduces IFN-gamma driven STAT1 reporter signal. inhibition, % at 5.5 µM. NIH 3T3 STAT1-luciferase reporter, luminescence. 200,000 tested, 0.35% active;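 active = inhibition above a set limit, the mean inhibition across all tested compounds plus 3 SD, cut at about 34% in these data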;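 also: 0% = IFN-gamma with DMSO and 100% = IFN-gamma with 300 µM nifuroxazide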
Numbers without * were called inactive; x = no result shown. An excerpt weighted towards active compounds, which were near 1.8% of everything screened.

SMILES	PPC-1+TRAIL kill	STAT3 act	STAT3 blocker	TRAIL sens C8	STAT1 inh
Cn1cccc1CN1CCC[C@]2(N[C@H](c3ccccc3)[C@@H]3C(=O)N(Cc4ccccc4)C(=O)[C@@H]32)C1=O	x	x	x	1	x
Cc1ccc(C2CC(C(F)(F)F)n3nc(C(=O)NCc4c(C)nn(C)c4C)c(Cl)c3N2)cc1 (stereo not given)	17	55	60*	22	59*
COc1cccc(/C=C2\CCC(C3CCCC3)C2=O)c1OC (stereo not given)	x	x	x	49*	x
COc1ccc(-c2noc(CCC(=O)Nc3cccnc3)n2)cc1	x	x	x	9	x
O=[N+]([O-])c1cc(S(=O)(=O)N2CCCCCC2)ccc1Cl	56*	97	8	-4	11
O=C1C=C(c2c(O)ccc3ccccc23)c2ccccc2C1=O	x	x	x	86*	x
O=S(=O)(NC1c2cccc3cccc(c23)C1N1CCN(CCO)CC1)c1ccccc1 (stereo not given)	22	134*	-30	-3	-1
COc1cccc(C(=O)Nc2nc3ccccc3s2)c1	x	x	x	29	x
CCOC(=O)c1cccc(NC(=O)Nc2ccc(OCC)cc2)c1	20	59	53*	35	65*
CC(NC(=O)CCl)c1ccc(Cl)c(Cl)c1 (stereo not given)	12	85	17	61*	1
Oc1cc(-c2ccc(N3CCCCC3)nc2)cc2cccnc12	x	x	x	74*	x
COC(=O)c1nnn(-c2nonc2N)c1COc1ccc(C=O)cc1OC	1	104	-1	-8	-1
O=C(O)CCCC(=O)N1CCc2cc(S(=O)(=O)N3CCc4ccccc43)ccc21	8	122	-22	7	5
COCCn1nnnc1C(c1ccc(OC)c(OC)c1)N1CCN(c2nc3ccccc3s2)CC1 (stereo not given)	71*	105	2	-13	-3
Cc1cccc(C)c1N(CC(=O)NC1CCCCC1)C(=O)c1csnn1	x	x	x	-2	x
CCN(CC)Cc1c(C(=O)N/N=C/c2ccc(OCc3ccccc3C)cc2)nnn1-c1nonc1N	x	x	x	1	x
O=C(N/N=C\c1cccc(OC(=O)c2ccco2)c1)c1ccc2c(c1)OCO2	53*	64	43	86*	-21
Cc1cc2nc(-c3ccc(SCC(=O)Nc4ccc(S(=O)(=O)N5CCCC5)cc4)nc3)[nH]c2cc1C	63*	102	0	72*	-45
O=Nc1c(O)c2ccccc2c2ccccc12	x	x	x	92*	x
Cc1cn([C@H]2C[C@H](O)[C@@H](/C=C/C(=O)NCc3cccc4ccccc34)O2)c(=O)[nH]c1=O	x	x	x	0	x
N/C(=N\OC(=O)c1ccc2c(c1)OCO2)c1ccc(Cl)cc1	31	113	-11	29	-59
O=c1cnnc(N/N=C/c2ccccn2)[nH]1	33	x	x	-1	x
Nc1nc2sc3c(c2cc1C(=O)N1CCOCC1)CCCC3	1	106	-4	-11	-2
CCCc1nn(C)c(C(=O)Nc2cccc(Cl)c2)c1Cl	51*	79	28	-3	-21
Fc1ccccc1-c1nc(NCCCN2CCOCC2)c2ccccc2n1	9	108	0	-6	4
SMILES	PPC-1+TRAIL kill	STAT3 act	STAT3 blocker	TRAIL sens C8	STAT1 inh
CN(C(=S)NC(=O)c1ccc(Cl)cc1)C1CCCCC1	x	x	x	50*	x
Cn1c2ccccc2c(=O)c2c(=O)n(-c3ccccc3)c(C3CCCCC3)nc21	31	134*	-45	5	0
C/C(=N\NC(=O)c1cc(-c2cccnc2)nc2ccccc12)c1ccc(O)cc1O	51*	96	5	9	4
CCc1cc2c(=O)c(-c3ccc4c(c3)OCCO4)coc2cc1OC(=O)c1ccco1	36	89	18	71*	-8
COc1cc2nc(N3CCNCC3)nc(N)c2cc1OC	23	103	-1	53*	1
CCCc1cc(=O)[nH]c(SCCc2ccccc2)n1	x	x	x	-17	x
O=C(Cc1nc2ccccc2[nH]1)c1cccc([N+](=O)[O-])c1	12	x	x	34	x
Cc1ccc(Cl)cc1NC1=C/C(=N\S(=O)(=O)c2cccs2)c2ccccc2C1=O	-7	132	-28	92*	-2
CCCCCCCn1c(NC(=O)CC)nc2ccccc21	-6	x	x	13	x
COc1ccc2ccc3c(c2c1)N=CC1(O3)N(C)c2ccccc2C1(C)C (stereo not given)	24	96	6	-7	22
O=C(NCc1ccc(Cl)cc1)N1CCN(Cc2ccccc2)CC1	x	x	x	3	x
C[C@@H]1CN([C@@H](C)CO)C(=O)CCCn2nncc2CO[C@H]1CN(C)S(=O)(=O)c1ccccc1C#N	x	x	x	4	x
Cc1ccc(S(=O)(=O)n2ccc3c(OCCOCCSCC(NC(=O)OC(C)(C)C)C(=O)O)cccc32)cc1 (stereo not given)	x	x	x	16	x
